We go through 13 compounds from ChEMBL document CHEMBL4414600, “Discovery of a Furanopyrimidine-Based Epidermal Growth Factor Receptor Inhibitor (DBPR112) as a Clinical Candidate for the Treatment of Non-Small Cell Lung Cancer” (J Med Chem, 2019).

The term IC50 denotes the point on the concentration scale where inhibition reaches its midpoint. As a reminder, the CC50 is the concentration giving 50% cytotoxicity. What is called AUC(0-inf) is total exposure, with the tail of the curve extrapolated. As usually defined, the Cmax is the maximum level reached in the sampled fluid or tissue. By half-life is commonly meant the time needed for the level to fall by half in the phase considered. The low end stands for fast loss, the high end for slow loss. One may read the clearance as a measure of how efficiently the substance is removed, as volume per time. A higher clearance goes with a high capacity for elimination. As usually defined, the Tmax is the time from dosing to the highest level. What is called bioavailability is the share of a dose that reaches the circulation, judged against a reference dose that is usually intravenous. Read a low bioavailability as little systemic uptake.

Activity calls are given as the source filed them. Where only a bound is given, the exact number is not on record here.

The target in series [1] is Epidermal growth factor receptor (Homo sapiens, UniProt P00533, L858R/T790M).
Sequence of Epidermal growth factor receptor (Homo sapiens, UniProt P00533, L858R/T790M) (P00533 25-1210 T790M/L858R limits assumed): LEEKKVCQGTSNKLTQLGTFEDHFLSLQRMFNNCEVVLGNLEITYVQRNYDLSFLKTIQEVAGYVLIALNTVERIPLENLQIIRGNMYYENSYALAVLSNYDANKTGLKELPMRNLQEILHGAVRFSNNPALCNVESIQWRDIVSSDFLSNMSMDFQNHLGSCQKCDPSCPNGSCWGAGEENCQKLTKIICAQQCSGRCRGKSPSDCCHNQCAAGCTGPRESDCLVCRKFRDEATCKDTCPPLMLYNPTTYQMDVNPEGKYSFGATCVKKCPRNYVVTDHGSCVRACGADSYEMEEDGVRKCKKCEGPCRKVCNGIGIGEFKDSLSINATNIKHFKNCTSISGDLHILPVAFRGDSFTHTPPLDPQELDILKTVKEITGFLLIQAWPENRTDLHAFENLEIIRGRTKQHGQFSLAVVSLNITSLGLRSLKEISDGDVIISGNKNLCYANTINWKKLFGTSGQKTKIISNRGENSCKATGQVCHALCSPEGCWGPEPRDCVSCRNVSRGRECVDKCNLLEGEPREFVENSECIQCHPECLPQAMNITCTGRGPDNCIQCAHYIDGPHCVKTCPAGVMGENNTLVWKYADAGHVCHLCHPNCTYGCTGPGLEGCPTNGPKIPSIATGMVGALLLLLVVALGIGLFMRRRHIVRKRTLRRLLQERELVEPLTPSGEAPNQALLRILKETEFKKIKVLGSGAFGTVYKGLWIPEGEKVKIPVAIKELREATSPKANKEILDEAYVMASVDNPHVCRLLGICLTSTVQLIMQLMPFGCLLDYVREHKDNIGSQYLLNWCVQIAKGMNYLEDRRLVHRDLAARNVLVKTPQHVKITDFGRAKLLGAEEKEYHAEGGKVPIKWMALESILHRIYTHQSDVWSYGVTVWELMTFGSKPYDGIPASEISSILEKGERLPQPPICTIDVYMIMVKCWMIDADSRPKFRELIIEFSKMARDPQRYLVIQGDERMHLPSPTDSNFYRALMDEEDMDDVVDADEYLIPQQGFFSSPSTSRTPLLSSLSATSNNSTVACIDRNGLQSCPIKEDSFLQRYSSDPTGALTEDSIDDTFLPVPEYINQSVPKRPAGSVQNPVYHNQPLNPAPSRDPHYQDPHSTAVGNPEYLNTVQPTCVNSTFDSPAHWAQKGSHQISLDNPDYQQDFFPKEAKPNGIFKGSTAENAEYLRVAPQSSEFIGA
Series [2] relates to HCC827. Briefly: Cytotoxicity in human HCC827 cells assessed as reduction in cell viability incubated for 96 hrs by MTS method. Type of series: functional. In general terms: Formazan colour is commonly taken as a measure of viable cells.
The target of series [3] is Epidermal growth factor receptor (Homo sapiens, UniProt P00533).
Sequence of Epidermal growth factor receptor (Homo sapiens, UniProt P00533) (P00533 whole entry): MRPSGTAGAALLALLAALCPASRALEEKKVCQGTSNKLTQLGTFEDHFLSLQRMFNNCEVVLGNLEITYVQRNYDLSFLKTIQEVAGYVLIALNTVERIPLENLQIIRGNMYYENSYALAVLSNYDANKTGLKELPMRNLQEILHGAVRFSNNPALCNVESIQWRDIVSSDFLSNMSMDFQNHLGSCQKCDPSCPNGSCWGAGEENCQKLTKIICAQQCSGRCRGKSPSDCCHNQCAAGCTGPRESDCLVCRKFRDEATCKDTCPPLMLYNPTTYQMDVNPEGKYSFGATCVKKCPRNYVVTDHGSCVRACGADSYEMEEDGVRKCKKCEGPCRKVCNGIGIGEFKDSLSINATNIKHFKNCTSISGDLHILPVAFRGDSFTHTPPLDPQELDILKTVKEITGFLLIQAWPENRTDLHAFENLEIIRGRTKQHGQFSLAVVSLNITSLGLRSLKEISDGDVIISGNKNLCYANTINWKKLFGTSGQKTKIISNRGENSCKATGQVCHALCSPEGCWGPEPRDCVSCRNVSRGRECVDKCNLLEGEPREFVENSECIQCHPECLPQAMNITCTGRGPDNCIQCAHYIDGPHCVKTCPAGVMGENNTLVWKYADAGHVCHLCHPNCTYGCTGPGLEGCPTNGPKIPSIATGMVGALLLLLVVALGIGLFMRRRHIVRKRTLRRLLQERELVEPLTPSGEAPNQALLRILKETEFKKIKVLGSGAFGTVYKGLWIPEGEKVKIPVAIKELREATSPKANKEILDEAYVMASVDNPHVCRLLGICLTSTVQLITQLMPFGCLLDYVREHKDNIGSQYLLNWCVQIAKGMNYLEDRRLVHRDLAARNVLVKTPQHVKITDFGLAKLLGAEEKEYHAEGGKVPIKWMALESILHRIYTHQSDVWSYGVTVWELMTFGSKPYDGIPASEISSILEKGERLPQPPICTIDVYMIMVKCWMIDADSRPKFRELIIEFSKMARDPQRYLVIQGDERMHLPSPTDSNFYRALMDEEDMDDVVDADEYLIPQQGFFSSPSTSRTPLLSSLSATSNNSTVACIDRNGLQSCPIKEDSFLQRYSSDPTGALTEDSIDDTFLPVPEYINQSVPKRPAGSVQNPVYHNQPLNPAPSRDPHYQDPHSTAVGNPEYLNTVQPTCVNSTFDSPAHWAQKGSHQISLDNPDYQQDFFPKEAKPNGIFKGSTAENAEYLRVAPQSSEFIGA
Series [4] relates to NCI-H1975. The experiment in a line: Cytotoxicity in human NCI-H1975 cells assessed as reduction in cell viability incubated for 96 hrs by MTS method. It is filed as functional.
The nature of series [5]: Inhibition of GST-tagged human HER2 V777_G778insCG mutant mutant using poly(Glu, Tyr) 4:1 substrate incubated for 120 mins by kinase-Glo plus luminescent kinase assay. For orientation: Kinase-Glo measures the ATP left after a reaction by luminescence.
A short description of series [6]: Inhibition of GST-tagged human EGFR D770GY mutant using poly(Glu, Tyr) 4:1 substrate incubated for 120 mins by kinase-Glo plus luminescent kinase assay.
Another series concerns A-431. The experiment in a line: Cytotoxicity in human A431 cells assessed as reduction in cell viability incubated for 96 hrs by MTS method. Type of series: functional. Conditions: Homo sapiens, A-431, 96 h.
Series [7] concerns the target Epidermal growth factor receptor (Homo sapiens, UniProt P00533, A763-Y764INSFHEA). Briefly: Inhibition of GST-tagged human EGFR A763_Y764insFHEA mutant using poly(Glu, Tyr) 4:1 substrate incubated for 120 mins by kinase-Glo plus luminescent kinase assay.
For series [8], the target named is Epidermal growth factor receptor (Homo sapiens, UniProt P00533, D770-N771INSNPG). The experiment in a line: Inhibition of GST-tagged human EGFR D770_N771insNPG mutant using poly(Glu, Tyr) 4:1 substrate incubated for 120 mins by kinase-Glo plus luminescent kinase assay.
Sequence of Epidermal growth factor receptor (Homo sapiens, UniProt P00533, D770-N771INSNPG) (P00533 whole entry, looked up, stated change not applied): as the sequence (P00533 whole entry) above
Series [9] in a line: Toxicity in ICR mouse assessed as induction of skin rash at 100 mg/kg, po QD for 2 weeks. It is filed as organism-based. Conditions: in vivo, 336 h.
A short description of series [10]: AUC (0 to infinity) in rat at 20 mg/kg, po. The arrangement: dose 20 mg/kg, route oral, time infinity. The note with it: in vivo. It is filed as ADME, organism-based. Put shortly:
(§1)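 Rat pharmacokinetics: single IV injection at 5 mg/kg or oral dosing at 20 mg/kg (23.6 mg/kg oral for one compound). Plasma parameters t1/2, CL, Vss, AUC(0-inf), Cmax, Tmax and oral bioavailability F were derived from the concentration–time profiles.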

Series [11] can be described thus: Cmax in rat at 20 mg/kg, po. It is filed as ADME, organism-based. Conditions: in vivo. The arrangement: dose 20 mg/kg, route oral. A digest of the protocol:
as §1

Series [12] in a line: Half life in rat at 5 mg/kg, iv. Conditions: in vivo. It is filed as ADME, organism-based.
The test system of series [13] is HCC827. The note with it: Homo sapiens.
The nature of series [14]: Toxicity in nude BALB/c mouse xenografted with human NCI-H1975 cells assessed as drug tolerability at 15 mg/kg, po QD for 15 days relative to control. The note with it: in vivo, 360 h. It is filed as organism-based. Put shortly: (§2)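 H1975 cells were grown in RPMI1640 with 10% heat-inactivated FBS at 37 °C, 5% CO2, and passaged by trypsin-EDTA. 5x10^6 cells in 0.1 ml PBS were injected subcutaneously at the right flank of BALB/c nude mice. Oral QD dosing for 15 days began at a mean tumor size of 147 mm³, n = 5 per group.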
In general terms: In xenograft studies the graft and the host belong to different species.

Series [15] is described as follows: Clearance in rat at 5 mg/kg, iv. Type of series: ADME, organism-based. The note with it: in vivo.
Series [16] can be described thus: AUC (0 to infinity) in rat at 5 mg/kg, iv. Type of series: ADME, organism-based. The note with it: in vivo. Further details: dose 5 mg/kg, time infinity, route intravenous.
A short description of series [17]: Tmax in rat at 20 mg/kg, po. Type of series: ADME, organism-based. Conditions: in vivo. Put shortly: as §1
A short description of series [18]: Toxicity in athymic NU-Fox1nu nude mouse xenografted with human HCC827 cells assessed as induction of body weight loss at 20 mg/kg, po dosed via gavage for 5 days/week for 2 consecutive weeks. Type of series: organism-based. Conditions: in vivo, 120 h. A digest of the protocol:
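Male athymic NU-Fox1nu nude mice, 6–8 weeks old, were inoculated subcutaneously at the left flank with 5x10^6 HCC827 (exon 19 Del E746_A750) cells. Oral gavage began at a mean tumor size of about 500 mm³, in 1% methylcellulose/0.5% Tween 80/98.5% water, once daily on days 1-5 and 8-12. Tumor volume (V = 0.5 a × b², caliper) and body weight were tracked.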

Series [19] is described as follows: Half life in rat at 20 mg/kg, po. Type of series: ADME, organism-based. Conditions: in vivo. Put shortly:
as §1

The nature of series [20]: Volume of distribution at steady state in rat at 5 mg/kg, iv. Type of series: ADME, organism-based. Conditions: in vivo, read-out: Vdss.
The nature of series [21]: Toxicity in nude BALB/c mouse xenografted with human NCI-H1975 cells assessed as induction of body weight loss at 15 mg/kg, po QD for 15 days relative to control. Type of series: organism-based. The note with it: in vivo, 360 h. A digest of the protocol:
as §2

A short description of series [22]: Toxicity in ICR mouse assessed as induction of fur loss in nose and abdomen area at 100 mg/kg, po QD for 2 weeks. It is filed as organism-based. The note with it: in vivo, 336 h.
Series [23] can be described thus: Oral bioavailability in rat at 20 mg/kg. It is filed as ADME, organism-based. Conditions: in vivo. Put shortly:
as §1

Series [24] concerns NCI-H1975. The experiment in a line: Antitumor activity against human NCI-H1975 cells xenografted in nude BALB/c mouse assessed as inhibition of tumor growth at 15 mg/kg, po QD for 15 days relative to control. It is filed as functional. Conditions: 360 h, read-out: TGI. A digest of the protocol:
as §2

Sequence of Epidermal growth factor receptor (Homo sapiens, UniProt P00533, A763-Y764INSFHEA) (P00533 whole entry, looked up, stated change not applied): as the sequence (P00533 whole entry) above

Take `O=C(/C=C/c1ccccc1)Nc1cccc(-c2c(-c3ccccc3)oc3ncnc(N[C@H](CO)c4ccccc4)c23)c1`: the figures for the IC50 in series [1] and in series [3] were > 10000 nM and 5000 nM, respectively. In addition, the 50% cytotoxic concentration (CC50) with HCC827 [2] (Homo sapiens, HCC827, 96 h) is 1780 nM; with NCI-H1975 [4] (Homo sapiens, NCI-H1975, 96 h) it was > 20 µM.
Consider `C=CC(=O)N1CCC(Oc2cc3c(Nc4ccc(Cl)c(Cl)c4F)ncnc3cc2OC)CC1` [POZIOTINIB], for which the half-maximal inhibitory concentration (IC50) in [5] came out at 0.206 nM; in [6], 0.082 nM. Besides, the CC50 in the series with A-431 turned out to be 31 nM.
Take `C=CC(=O)Nc1cccc(-c2csc3ncnc(N[C@H](CO)c4ccccc4)c23)c1`: the half-inhibitory concentration (IC50) in series [1] was 2320 nM; in series [3], 82 nM. Also, the CC50 was 56 nM in the series with HCC827 [2] (Homo sapiens, HCC827, 96 h) and > 20 µM with NCI-H1975 [4] (Homo sapiens, NCI-H1975, 96 h).
`C=CC(=O)Nc1cccc(-c2c(-c3ccccc3)sc3ncnc(N[C@H](CO)c4ccccc4)c23)c1`: the IC50 came out at 1.15 nM in series [7]; 650 nM in [1]; 17.8 nM in series [8]; 369 nM in series [5]; 4.82 nM in series [6]; 136 nM in series [3]. For the same compound, the CC50 in the series with HCC827 [2] (Homo sapiens, HCC827, 96 h) is 146 nM; with A-431, > 20000 nM; in the series with NCI-H1975 [4] (Homo sapiens, NCI-H1975, 96 h) it was 10.7 µM.
Take `C=CC(=O)Nc1cccc(-c2coc3ncnc(N[C@H](CO)c4ccccc4)c23)c1`: the IC50 in series [1] is > 10000 nM; in [3], 159 nM. For the same compound, the CC50 in the series with HCC827 [2] (Homo sapiens, HCC827, 96 h) was 744 nM; with NCI-H1975 [4] (Homo sapiens, NCI-H1975, 96 h), > 20 µM.
The matching figures for `C=CC(=O)Nc1cccc(-c2c(Cl)sc3ncnc(N[C@H](CO)c4ccccc4)c23)c1`: 1080 nM, 81 nM, 51 nM and 8.66 µM.
For the compound `C=CC(=O)Nc1cccc(-c2c(-c3ccccc3)oc3ncnc(N[C@H](C)c4ccccc4)c23)c1`, the half-inhibitory concentration (IC50) is 0.214 nM in [7]; 500 nM in [1]; 1.48 nM in series [8]; 8.13 nM in series [5]; 0.641 nM in series [6]; 117 nM in [3]. Moreover, the 50% cytotoxic concentration (CC50) in the series on HCC827 [2] (Homo sapiens, HCC827, 96 h) was 58 nM; with A-431, 449 nM; with NCI-H1975 [4] (Homo sapiens, NCI-H1975, 96 h) it was 4.3 µM.
Take `CN(C)C/C=C/C(=O)Nc1cc2c(Nc3ccc(F)c(Cl)c3)ncnc2cc1O[C@H]1CCOC1` [AFATINIB]: the Activity result is listed as “Toxic” in [9]; “Non-Toxic” in series [14]; 5% in [18]; “Non-Toxic” in [21]; “Toxic” in series [22]. Also, the total exposure AUC(0-inf) turned out to be 676 ng·h/mL in [10] and 1060 ng·h/mL in [16]. In series [11], this compound returned a peak concentration (Cmax) of 75.2 ng/mL. The half-life in series [12] is 342 min; in series [19], 360 min. Moreover, in the series on HCC827 [13], the TGI entry was “Active”. For the same compound, the clearance in [15] is 79.2 mL/min/kg. The Tmax in series [17] amounted to 4.2 h. Moreover, the CC50 amounted to 14 nM with HCC827 [2] (Homo sapiens, HCC827, 96 h) and 0.224 µM with NCI-H1975 [4] (Homo sapiens, NCI-H1975, 96 h). The Vd in series [20] came out at 28.7 L/kg. In series [23], this compound came in with a bioavailability of 15.9%. Further, in the series on NCI-H1975 [24], the inhibition in vivo at 15 mg/kg is 65%.
For `C=CC(=O)Nc1cccc(-c2c(-c3ccccc3)oc3ncnc(N[C@H](CO)c4ccccc4)c23)c1`, the total exposure AUC(0-inf) in [10] is 303 ng·h/mL; in [16] it was 1100 ng·h/mL. Besides, the highest level in series [11] (Cmax) was 193 ng/mL. For the same compound, the half-life is 30 min in series [12] and 54 min in series [19]. The compound further registered a clearance in series [15] of 76.5 mL/min/kg. Also, the time to peak (Tmax) in series [17] amounted to 1.2 h. Moreover, the figures for the half-maximal cytotoxic concentration (CC50) in the series with HCC827 [2] and with NCI-H1975 [4] were 24 nM and 1.26 µM, respectively. For the same compound, in series [20], the Vd was 2.3 L/kg. For the same compound, the bioavailability in series [23] came to 5.5%.
For the compound `C=CC(=O)Nc1cccc(-c2noc3ncnc(N[C@H](CO)c4ccccc4)c23)c1`, the half-inhibitory concentration (IC50) was 4630 nM in series [1] and 416 nM in series [3]. In addition, the CC50 with HCC827 [2] (Homo sapiens, HCC827, 96 h) is 105 nM; in the series on NCI-H1975 [4] (Homo sapiens, NCI-H1975, 96 h), > 20 µM.
The matching figures for `C=CC(=O)Nc1cccc(-c2c(C)oc3ncnc(N[C@H](CO)c4ccccc4)c23)c1`: 1320 nM, 62 nM, 46 nM and > 20 µM.
For `CN(C)C/C=C/C(=O)Nc1cccc(-c2c(-c3ccccc3)oc3ncnc(N[C@@H](CO)c4ccccc4)c23)c1`, in the series with HCC827 [2], the half-maximal cytotoxic concentration (CC50) amounted to 1050 nM.
With `CC(C)C/C=C/C(=O)Nc1cccc(-c2c(-c3ccccc3)oc3ncnc(N[C@H](CO)c4ccccc4)c23)c1`, the IC50 in series [1] and in series [3] was > 10000 nM throughout. In addition, the CC50 in the series on HCC827 [2] (Homo sapiens, HCC827, 96 h) is 679 nM; in the series with NCI-H1975 [4] (Homo sapiens, NCI-H1975, 96 h), > 20 µM.
